The subject of one series is NCI-H596. As to the kind of experiment: Antitumor activity against human NCI-H596 cells xenografted in hHGF knock in NSG mouse assessed as tumor growth inhibition at 20 mg/kg, ip administered daily for 14 to 16 days. The class given is functional, organism-based. Conditions: time 14-16 day.
Series [1] can be described thus: Toxicity in NSG mouse assessed as body weight loss at 10 to 50 mg/kg, ip administered for 7 days. The class given is organism-based. Conditions: in vivo, dose 10-50 mg/kg, time 7 day.
A short description of series [2]: Acute toxicity in NSG mouse at 10 to 50 mg/kg, ip administered for 7 days. The class given is organism-based. Conditions: in vivo, dose 10-50 mg/kg, time 7 day.
The nature of series [3]: Toxicity in hHGF knock in NSG mouse xenografted with human NCI-H596 cells at 20 mg/kg, ip administered daily for 14 to 16 days. In kind it is organism-based. Conditions: in vivo, time 14-16 day.
A short description of series [4]: Toxicity in NSG mouse at 20 mg/kg, ip administered daily for 7 days. In kind it is organism-based. Conditions: in vivo, time 7 day.
The next series has as its system EBC-1. As to the kind of experiment: Cytotoxicity against human EBC-1 cells assessed as reduction in cell viability preincubated with compound and pro-HGF for 24 hrs followed by JNJ-38877605 addition and measured after 48 hrs by CellTiter-Glo assay. In kind it is functional, cell-based. Conditions: time 72.0 hrs. The essentials: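 EBC-1 cells pre-incubated 24 h with pro-HGF (100 ng/ml) with or without compound (1 µM), then given MET kinase inhibitor JNJ-38877605 (25 nM). Viability read by CellTiter-Glo after 48 h. Means±S.E.M., n=3; one-way ANOVA with Dunnett's test.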
(In general: In ATP-based viability assays light output follows the ATP content of the culture.)

For series [5], the target named is T1, Suppressor of tumorigenicity 14 protein (Homo sapiens, UniProt Q9Y5Y6).
T1 sequence (Q9Y5Y6 whole entry): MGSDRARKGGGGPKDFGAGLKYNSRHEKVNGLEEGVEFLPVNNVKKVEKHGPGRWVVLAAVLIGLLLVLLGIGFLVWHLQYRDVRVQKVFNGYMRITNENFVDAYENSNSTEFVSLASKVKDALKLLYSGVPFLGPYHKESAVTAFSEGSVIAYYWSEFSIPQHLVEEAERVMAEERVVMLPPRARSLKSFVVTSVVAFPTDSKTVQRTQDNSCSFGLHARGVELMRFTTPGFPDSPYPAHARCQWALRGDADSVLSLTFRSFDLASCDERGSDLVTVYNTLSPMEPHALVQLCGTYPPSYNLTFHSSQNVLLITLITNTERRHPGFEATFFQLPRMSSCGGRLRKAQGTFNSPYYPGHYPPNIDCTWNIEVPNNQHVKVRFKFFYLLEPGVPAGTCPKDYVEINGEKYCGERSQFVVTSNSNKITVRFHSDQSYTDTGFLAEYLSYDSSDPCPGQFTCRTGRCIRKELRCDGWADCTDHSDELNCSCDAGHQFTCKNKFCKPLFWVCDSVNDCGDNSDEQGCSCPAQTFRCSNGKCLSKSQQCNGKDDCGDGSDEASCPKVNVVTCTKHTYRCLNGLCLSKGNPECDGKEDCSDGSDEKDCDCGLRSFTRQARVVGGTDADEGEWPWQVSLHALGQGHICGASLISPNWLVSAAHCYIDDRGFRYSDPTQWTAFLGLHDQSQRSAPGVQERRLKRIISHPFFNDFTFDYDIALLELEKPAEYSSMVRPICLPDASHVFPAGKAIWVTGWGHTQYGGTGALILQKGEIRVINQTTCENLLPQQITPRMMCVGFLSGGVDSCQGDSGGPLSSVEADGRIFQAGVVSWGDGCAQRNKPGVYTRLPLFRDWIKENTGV
As to the kind of experiment: Inhibition of recombinant human N-terminal met-His6-tagged matriptase catalytic domain (Gly596 to Val855 residues) expressed in Escherichia coli using Boc-QAR-AMC as substrate preincubated for 30 mins followed by substrate addition by fluorescence based assay. The essentials:
(§1)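 Inhibitor in 11-point serial dilution (0-20 µM final, 2% DMSO) pre-incubated 30 min at room temperature with enzyme in TNC buffer (25 mM Tris, 150 mM NaCl, 5 mM CaCl2, 0.01% Triton X-100, pH 8). […] Hepsin activated beforehand 24 h at 37°C. Fluorescence ex 380/em 460 nm kinetic; four-parameter fit of velocities; mean of three experiments.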

Series [6] concerns the target T2, Serine protease hepsin (Homo sapiens, UniProt P05981). The series can be described thus: Inhibition of recombinant human C-terminal 10-His tagged hepsin (Arg45 to Leu417) expressed in mouse myeloma cells using Boc-QAR-AMC as substrate preincubated for 30 mins followed by substrate addition by fluorescence based assay. The class given is single protein. The gist of the method: as §1

Series [7] can be described thus: Stability in mouse plasma assessed as half life. In kind it is ADME, cell-free.
Series [8] is described as follows: Stability in human plasma assessed as half life. In kind it is ADME, cell-free.
Series [9] is described as follows: Plasma protein binding in mouse assessed as unbound fraction. The class given is ADME, cell-free.
The nature of series [10]: Half life in mouse plasma at 20 mg/kg, ip. Conditions: in vivo, 20 mg/kg. The class given is ADME, organism-based.
A short description of series [11]: Solubility of compound at pH 7.4. In kind it is physicochemical. Conditions: buffer.
Series [12] can be described thus: Stability in human liver microsomes assessed as half life. In kind it is ADME, Microsome. For orientation: Liver microsomes are a subcellular fraction often used to study metabolism.
Series [13] in a line: Stability in mouse liver microsomes assessed as half life. The class given is ADME, Microsome.
The target of series [14] is T3, Suppressor of tumorigenicity 14 protein (Homo sapiens) (UniProt Q9Y5Y6).
T3 sequence (whole entry): T1 sequence (Q9Y5Y6 whole entry)
The series can be described thus: Inhibition of recombinant human N-terminal met-His6-tagged matriptase catalytic domain (Gly596 to Val855 residues) expressed in Escherichia coli mediated pro-HGF activation preincubated for 30 mins followed by pro-HGF addition and measured after 1 hr by immunoblotting analysis. The essentials:
(§2)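 Recombinant pro-HGF (10 ng) incubated one hour with matriptase (1 nM), hepsin (10 nM) or HGFA (5 nM), with or without inhibitor. Processing detected by immunoblot with a polyclonal antibody recognizing pro-HGF and the HGF alpha and beta chains; active HGF served as positive control.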
A general note: A western blot detects proteins with antibodies after separation by electrophoresis.

For series [15], the target named is T2, Serine protease hepsin. The series can be described thus: Inhibition of recombinant human C-terminal 10-His tagged hepsin (Arg45 to Leu417) expressed in mouse myeloma cells mediated pro-HGF activation preincubated for 30 mins followed by pro-HGF addition and measured after 1 hr by immunoblotting analysis. The essentials: as §2
Series [16] concerns the target T4, Hepatocyte growth factor activator serine protease (Homo sapiens) (UniProt Q04756).
T4 sequence (whole entry): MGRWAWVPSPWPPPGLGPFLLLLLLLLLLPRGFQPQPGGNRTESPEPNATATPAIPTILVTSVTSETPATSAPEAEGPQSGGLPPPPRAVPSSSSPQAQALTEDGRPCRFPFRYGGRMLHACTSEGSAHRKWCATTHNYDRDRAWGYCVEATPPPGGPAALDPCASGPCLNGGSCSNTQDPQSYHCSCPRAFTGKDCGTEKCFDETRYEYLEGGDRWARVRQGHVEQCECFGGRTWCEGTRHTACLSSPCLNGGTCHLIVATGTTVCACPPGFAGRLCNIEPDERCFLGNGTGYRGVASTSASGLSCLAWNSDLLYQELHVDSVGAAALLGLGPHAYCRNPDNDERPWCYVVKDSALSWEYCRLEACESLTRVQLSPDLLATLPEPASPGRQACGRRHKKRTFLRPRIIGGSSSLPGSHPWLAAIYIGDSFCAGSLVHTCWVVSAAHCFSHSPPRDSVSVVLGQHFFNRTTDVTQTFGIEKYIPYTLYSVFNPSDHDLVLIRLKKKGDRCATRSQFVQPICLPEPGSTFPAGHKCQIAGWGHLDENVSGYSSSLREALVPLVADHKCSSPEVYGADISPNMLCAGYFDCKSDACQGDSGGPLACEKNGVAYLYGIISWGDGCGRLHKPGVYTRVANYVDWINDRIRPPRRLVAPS
The series can be described thus: Inhibition of recombinant human HGFA serine protease domain mediated pro-HGF activation preincubated for 30 mins followed by pro-HGF addition and measured after 1 hr by immunoblotting analysis. The gist of the method: as §2

Series [17] concerns HCC827. As to the kind of experiment: Inhibition of pro-HGF stimulated wound healing in human HCC827 cells preincubated for 30 mins followed by pro-HGF stimulation and measured after 24 hrs by crystal violet staining based assay. The class given is functional, cell-based. The gist of the method: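 HCC827 monolayers grown to confluence, serum-starved overnight, then scratched. Cells were pre-incubated 30 min with inhibitor (10 µM) and stimulated with HGF or pro-HGF for 24 h. Wells stained with crystal violet to score closure. n=3; one-way ANOVA versus pro-HGF alone.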

Series [18] relates to HCC827. The series can be described thus: Cytotoxicity against human HCC827 cells assessed as reduction in cell viability at 0.1 to 1 uM after 72 hrs by crystal violet staining based assay. Conditions: dose 0.1-1 µM.
Series [19] relates to HCC827. As to the kind of experiment: Cytotoxicity against human HCC827 cells assessed as reduction in cell viability at 0.1 to 1 uM after 72 hrs in presence of pro-HGF by crystal violet staining based assay. Conditions: dose 0.1-1 µM.

The pIC50 is the IC50 on a negative log10 scale, so that one unit is a factor of ten. By fraction unbound is commonly meant the share of the substance not bound to proteins or other matrix. Usually solubility stands for the concentration that dissolves in the medium under given conditions. Lower therefore signals little dissolved substance.

Molecules are shown by their SMILES. pIC50: −log10 of the molar value. ≈ marks a conversion by molar mass, not a printed value. Calls of active or inactive are those of the source. No cut-off for these calls is given here. Some results are limits rather than exact numbers.

T2 sequence (P05981 1-162 limits assumed): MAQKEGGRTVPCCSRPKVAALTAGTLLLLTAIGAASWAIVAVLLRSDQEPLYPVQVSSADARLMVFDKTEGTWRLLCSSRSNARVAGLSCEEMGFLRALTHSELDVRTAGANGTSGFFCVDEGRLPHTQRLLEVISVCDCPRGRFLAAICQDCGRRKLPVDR
T2 sequence (P05981 163-417 limits assumed): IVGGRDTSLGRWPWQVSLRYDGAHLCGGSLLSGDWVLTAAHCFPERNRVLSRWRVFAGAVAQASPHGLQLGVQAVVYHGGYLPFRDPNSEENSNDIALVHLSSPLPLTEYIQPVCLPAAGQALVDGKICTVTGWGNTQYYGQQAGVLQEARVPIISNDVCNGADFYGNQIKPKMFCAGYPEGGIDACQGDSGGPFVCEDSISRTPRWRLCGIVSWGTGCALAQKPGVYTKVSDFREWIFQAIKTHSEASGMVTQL

Regarding `CC(=O)N[C@H]1CC(=O)NCCCC[C@@H](C(=O)N[C@@H](CCCNC(=N)N)C(=O)c2nc3ccccc3s2)NC(=O)[C@H](CC(C)C)NC1=O`, the result in the series on NCI-H596, in the series on EBC-1 and in the series on HCC827 [19] was Active. Besides, the Activity result in series [1], in [2], in series [3] and in series [4] was “Non-Toxic” throughout. The pIC50 in series [5] is 8.66; at Serine protease hepsin [6], 7.96. In addition, the t1/2 in [7] was 222 min; in series [8], above 289 min; in series [10] it was 8.7 h; in [12] it was above 145 min; in series [13] it was above 145 min. In addition, the fraction unbound in [9] amounted to 0.286. In addition, the solubility in series [11] was 11 µM (≈ 7.39 µg/mL). Besides, the inhibition result (in series [14]; on Serine protease hepsin [15]; in the series on HCC827 [17]) was “Active” each time. Also, the inhibition result in series [16] is “inactive”. In addition, in the series with HCC827 [18], the result was inactive.
